# TAAR1 agonist: human TAAR1 agonism | 0.99% of 360,000 active | Q96RJ0 | CHO RD-HGA16 TAAR1, Fluo-8 calcium fluorescence; vehicle wells 0%, saturating PEA agonist 100% | activation, % at 3 µM;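 active = activation above the mean activation of all test compounds in the run plus 3 SD, cut at about 38% in these data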
# Target sequence (Q96RJ0 whole entry, looked up): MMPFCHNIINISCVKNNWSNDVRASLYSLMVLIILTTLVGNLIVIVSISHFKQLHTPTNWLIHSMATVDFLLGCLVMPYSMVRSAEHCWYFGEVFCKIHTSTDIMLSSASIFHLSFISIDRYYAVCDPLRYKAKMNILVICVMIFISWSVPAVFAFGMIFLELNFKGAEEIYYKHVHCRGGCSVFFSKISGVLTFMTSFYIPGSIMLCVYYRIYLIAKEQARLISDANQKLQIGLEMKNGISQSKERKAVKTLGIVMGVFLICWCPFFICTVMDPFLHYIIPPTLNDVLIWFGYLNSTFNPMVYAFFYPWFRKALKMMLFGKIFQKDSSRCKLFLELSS
#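 System: CHO RD-HGA16 cells carrying human TAAR1 plus Gα16; Incubation: 17-24 h seeding, 75 min 37 °C dye, 30 min RT; Measured by: Fluo-8 fluorescence, 5 s baseline then 140 s kinetic read; Control set: DMSO and PEA EC100; Replication: single well for each compound.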
# OX1R antag-1: human HCRTR1 antagonism; O43613; CHO/OX1R cells, Fluo-8 calcium fluorescence, orexin A; inhibition, % at 5 µM; 0.43% of 330,000 active; AID 434989;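 active = inhibition above its plate's threshold, mean inhibition of all tested compounds on the plate plus 3 SD, cut at about 37% in these data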;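 note: 0% = orexin A challenge wells and 100% = SB-334867-A antagonist wells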
# CHO parental Ca: counter-screen: ATP calcium response change in parental CHO cells | parental CHO-K1, ATP-induced calcium, Fluo-8 fluorescence | AID 463079 | 0.63% of 330,000 active | inhibition, % at 5.6 µM;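 active = inhibition above that plate's mean sample inhibition plus 3 SD, cut at about 26% in these data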;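 note: 0% = ATP-challenged DMSO wells and 100% = DMSO wells without ATP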
#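 Material: Parental CHO cells | Reagent: ATP | Compound dosing: Single nominal dose of 5.6 µM per compound | Detection: Intracellular calcium via Fluo-8 no-wash fluorescent dye | Read-out: % inhibition of ATP-induced calcium mobilization | Benchmarks: Low control ATP plus DMSO, high control DMSO only | Replicates: Singlicate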
# OX1R antag-2: blocks the human orexin 1 receptor. O43613. OX1R-expressing cells, FRET antagonist read-out. inhibition, % at 6.6 µM. 1.8% of 330,000 active; in the data active = inhibition mostly above about 38%, no sharp cut-off; inactive = mostly below about 40%;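 note: 0% = agonist challenge alone and 100% = reference antagonist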
# TAAR1 antag: human TAAR1 antagonism; Q96RJ0; CHO RD-HGA16 TAAR1, Fluo-8 calcium fluorescence, antagonist; inhibition, % at 3 µM; 1.5% of 360,000 active;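 active = inhibition above a per-plate cutoff, the mean inhibition of test compounds on that plate plus 3 SD, cut at about 49% in these data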;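 note: 0% = DMSO plus EC80 beta-PEA response and 100% = DMSO alone without agonist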
#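 System: RD-HGA16 CHO cells with stable hTAAR1 and Gα16 | Probe or stimulus: EC80 β-phenethylamine stimulus | Dosing: 3 µM, single point | Times: Dye loading 75 min at 37 °C, then 30 min room temperature | Measured by: Fluo-8 calcium-sensitive fluorescence | Read-out basis: % inhibition of agonist calcium response | Replicates: n of 1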
# Numbers without * were called inactive; · = no result given; ! = repeats disagree. Sampled rows, rich in hits. Any-hit rate of the full collection: about 3.9%.
SMILES,TAAR1 agonist,OX1R antag-1,CHO parental Ca,OX1R antag-2,TAAR1 antag
Cc1nc(-c2cccnc2)sc1C(=O)N/N=C/c1ccccc1Cl,2.8,-25.1,-11.2,7.6,21.2
CCOC(=O)c1c(NC(=O)CSc2nnc(-c3c[nH]c4ccccc34)n2C)sc2c1CCCC2,-0.1,1.4,-20.0,32.8,-22.9
COc1ccc(NC(=O)c2cc(-c3ccc(C)c(C)c3O)n[nH]2)cc1Cl,5.2,0.2,24.3,50.0*,28.6
Cc1nc([N+](=O)[O-])c(Br)n1CC(=O)c1ccc(Cl)cc1,6.0,-24.5,-7.6,40.2,-19.7
O=C(Nc1ccccc1Cl)Nc1ccccc1Cl,-2.7,-29.1,-8.8,14.0,-44.8
COc1cc(CN2C[C@@H](CO)O[C@@H](n3cnc4c(NCC(C)C)ncnc43)C2)cc(OC)c1OC,7.6,·,·,·,-21.9
CC12CCC3c4ccc(O)cc4CCC3C1CCC2=O (stereo not given),5.2,-13.8,-9.5,28.3,19.9
O=C(NC(Cc1ccccc1)C(=O)O)/C(=C/c1ccccc1)NC(=O)c1cccc(Br)c1 (stereo not given),4.5,0.1,-6.1,33.2,-13.2
Clc1ccc(-c2nnc(CSc3nnc(-c4cccs4)n3Cc3ccccc3)o2)cc1,1.0,3.7,23.3,46.7*,17.4
CCC(=O)N(CC)C1=C(O)c2ccccc2C(=O)C1=O,9.5,-0.7,-0.1,57.9*,-1.8
CC(=O)c1ccc(Sc2nnc(C)s2)c([N+](=O)[O-])c1,1.7,-3.7,-2.5,62.6*,-10.8
CCC(=O)C1CCCN(C(=O)CCc2nnc(-c3ccc(C(C)=O)s3)o2)C1 (stereo not given),0.7,-14.0,-9.6,38.0*,-4.1
CCC1(c2ccccc2)NC(=O)N(CC(=O)Nc2ccccc2N2CCCC2)C1=O (stereo not given),38.8*,-3.3,-1.1,16.7,3.2
COc1ccc(C(CNC(=O)c2ccc(S(=O)(=O)Nc3ccc(F)cc3)cc2)N(C)C)cc1 (stereo not given),45.1*,-2.5,1.9,19.3,16.8
O=C1/C(=N\S(=O)(=O)c2cccs2)C([n+]2ccc(CCCc3ccccc3)cc2)=C([O-])c2ccccc21,0.3,-20.7,-54.9,25.7,-9.4
Cc1onc(-c2ccccc2)c1C(=O)NNC(=S)NC(=O)c1ccc(Br)cc1,0.7,-11.9,-2.2,6.0,-9.8
CCCCn1c(=O)[nH]c2nc3cc(NC(C)=O)ccc3nc2c1=O,1.7,-2.5,-6.1,7.1,-17.2
O=C(COC(=O)c1cccc2c1C(=O)c1ccccc1C2=O)NC1CCCCC1,6.7,-19.9,-24.3,21.7,49.5*
CCn1c(SCc2nc(CC(=O)Nc3ccccc3OC)no2)nnc1-c1cccs1,7.7,-5.5,-15.9,70.5*,-1.6
CCC(C)Sc1cccc(-c2nc3cc(C)ccn3c2NCc2ccccc2)c1 (stereo not given),6.0,19.8,16.9,34.0,77.5*!
O=C(N[C@@H](Cc1cccnc1)C(=O)N1CCC[C@H]1C(=O)NC1CCCC1)c1cccs1,0.6,·,·,·,-16.4
Cc1cc(C)cc(OCC(O)CN2CCC(CN3C(=O)c4cccc5cccc(c45)C3=O)CC2)c1 (stereo not given),39.4*,0.9,17.2,18.1,-0.1
CCC(C)Sc1ccc(-c2nc3ccc(C)cn3c2NCc2ccccc2)cc1OC (stereo not given),·,56.3*,35.4,55.6,·
COC(=O)[C@]12C[C@H](CC(=O)N3CCSCC3)C(=O)N(Cc3ccc4c(c3)OCO4)C1=C[C@H](COCc1ccccc1)O[C@@H]2C,0.1,·,·,·,-7.2
CCC(C)c1ccc(NC(=O)c2cccs2)cc1 (stereo not given),7.2,17.2,-12.4,39.8*,-2.7
SMILES,TAAR1 agonist,OX1R antag-1,CHO parental Ca,OX1R antag-2,TAAR1 antag
C#Cc1ccc([C@@H]2C=C(C(=O)NCc3ccccc3)O[C@H](OCc3ccc(CO)cc3)C2)cc1,8.7,-5.7,-2.7,10.2,51.1*
CCOC(=O)C1(C)CCN1C(=O)/C=C/c1ccccc1 (stereo not given),1.8,·,·,·,-10.3
Cc1ccc(NC(=O)COC(=O)c2ccccc2F)cc1S(=O)(=O)N1CCCCC1,4.8,·,·,·,22.7
Cc1ccc(-c2csc(N3CCN(c4cc5c(cc4Cl)nc(-c4ccncc4)n5CCN4CCCCC4)CC3)n2)cc1,0.0,-22.4,-40.3,18.4,7.3
COc1ccc(OC)c(/C=C/C(=O)Nc2ccc3c(c2)CCC3)c1,-1.1,-26.2,-10.3,69.3*,6.4
C=CCN1C(=O)c2ccc(C(=O)OCC(=O)N(CC)C3CCS(=O)(=O)C3)cc2C1=O (stereo not given),14.2,-5.1,-7.6,41.7*,-20.8
N#CC1=C(N)NC(SCc2ccc(Br)cc2)=C(C#N)C12CCCCC2,22.0,4.5,45.4*,19.0,26.9
CC1(c2ccccc2)NC(=O)N(CC(=O)Nc2ccc(S(=O)(=O)NC3=NCCCCC3)cc2)C1=O (stereo not given),0.8,·,·,·,2.4
CCC(C)(C)n1nnnc1C(c1cc2ccc(OC)cc2[nH]c1=O)N1CCc2ccccc2C1 (stereo not given),74.7*,-13.1,-10.2,13.0,3.0
CCOC(=O)c1ccccc1NC(=O)c1cccc([N+](=O)[O-])c1,2.2,-39.3,-8.1,13.6,-18.6
Cc1cc(OC2CCCCC2)nc(NCc2ccccc2)n1,2.2,-32.0,-27.4,9.7,-19.0
Cc1ccc(S(=O)(=O)N(C(=O)c2ccco2)c2cc3sc(=O)oc3c3ccccc23)cc1,0.8,61.5*,76.0*,10.1,-2.6
CCN1C(=O)[C@H]2[C@@H](c3ccc(-c4ccc(F)cc4)cc3)N3CCCC[C@@]3(C(=O)OC)[C@H]2C1=O,12.7,-35.8,-33.2,16.1,5.8
O=C(COC(=O)c1ccc2c(c1[N+](=O)[O-])C(=O)c1ccccc1C2=O)NC1CC1,3.4,9.2,21.4,74.3*,12.6
COc1cccc(Nc2ncnc3nc[nH]c23)c1,0.3,-9.0,-5.6,2.2,0.3
Cc1cc(/C=C2\C(=N)N3N=C(C(C)C)SC3=NC2=O)c(C)n1Cc1ccccc1,7.9,102.5*,65.0*,6.3,7.4
COc1cc(/C=N/NC(=O)c2ccc(CSc3nc4ccccc4[nH]3)cc2)cc(OC)c1OC,14.2,-17.3,-12.0,5.8,52.4*
COc1ccc(CCn2c(=N)c(C(=O)NCCN3CCOCC3)cc3c(=O)n4cccc(C)c4nc32)cc1OC,2.5,-3.9,7.3,41.8,-7.2
COC(=O)c1c(C)[nH]c(C(=O)C(C)OC(=O)C2CC(=O)N(c3ccc(C)cc3)C2)c1C (stereo not given),7.2,65.8*,46.1*,6.8,20.8
COc1ccc(CN2CCN(C(=O)c3ccc(S(=O)(=O)N4CCCCCC4)cc3)CC2)cc1,6.3,·,·,·,17.9
CCc1ccc(CN(C)C(=O)c2cc(COc3cccc4cnccc34)on2)cc1,1.9,50.5*,67.2*,34.6,50.7*
COc1ccc(CCNC(=O)c2cc(C3CC3)nc3c2cnn3C(C)C)cc1OC,6.9,-32.3,-22.3,6.0,9.4
COC(=O)/C=C1\SC(N2CCOCC2)=C(c2ccc(OC)cc2)C1=O,10.0,-15.5,-11.8,70.2*,2.2

# High-throughput results deposited in PubChem by The Scripps Research Institute Molecular Screening Center.
